pIC50: −log10 of the molar value. The source made the active and inactive calls. The calls are words filed in the database; no cut-off is given here.
How the values were obtained:
[1] = target: T1, NAD-dependent protein deacetylase sirtuin-2 (Homo sapiens, UniProt Q8IXJ6); experiment: Inhibition of SIRT2 deacetylation activity (unknown origin) using FLUOR DE LYS SIRT2 peptide as substrate incubated for 2 hrs in presence of NAD+ measured at 5 mins interval for 20 mins by fluorescence assay
T1 sequence (Q8IXJ6 whole entry): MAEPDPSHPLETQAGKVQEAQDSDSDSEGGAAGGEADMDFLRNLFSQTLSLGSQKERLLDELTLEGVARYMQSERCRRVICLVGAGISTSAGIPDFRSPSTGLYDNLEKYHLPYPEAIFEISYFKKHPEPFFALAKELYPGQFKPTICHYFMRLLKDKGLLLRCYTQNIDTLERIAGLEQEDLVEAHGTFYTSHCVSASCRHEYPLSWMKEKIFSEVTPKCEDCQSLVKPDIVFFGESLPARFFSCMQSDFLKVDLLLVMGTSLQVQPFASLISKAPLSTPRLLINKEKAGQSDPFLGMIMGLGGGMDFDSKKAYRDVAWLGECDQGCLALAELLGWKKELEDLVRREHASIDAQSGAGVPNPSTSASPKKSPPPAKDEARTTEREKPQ

[2] = target: T2, NAD-dependent protein deacetylase sirtuin-2 (Homo sapiens) (UniProt Q8IXJ6); experiment: (§1) Inhibition of p53(Myr)-AMC binding to SIRT2 (unknown origin) incubated for 3 hrs in presence of NAD+ followed by trypsin addition and measured at 5 mins interval for 20 mins by fluorometric method; details: time 200.0 min
T2 sequence (whole entry): T1 sequence (Q8IXJ6 whole entry)

[3] = target: T1, NAD-dependent protein deacetylase sirtuin-2; experiment: as §1
[4] = target: T2, NAD-dependent protein deacetylase sirtuin-2 (Homo sapiens); experiment: (§2) Inhibition of 5-(3-((1r,4r)-4-((5S,8S,11S,14S,17S,20S,29S)-11-((1H-imidazol-4-yl)methyl)-1,33-diamino-5-carbamoyl-17-(4-(4-(4-((4-(dimethylamino)phenyl)diazenyl)phenyl)butanamido)butyl)-8,14-bis(3-guanidinopropyl)-20-methyl-7,10,13,16,19,22,25,28-octaoxo-6,9,12,15,18,21,24,27-octaazatritriacontan-29-ylcarbamoyl)cyclohexyl)thioureido)-2-(6-hydroxy-3-oxo-3H-xanthen-9-yl)benzoic acid binding to SIRT2 (unknown origin) at 10 uM measured after 2 hrs in presence of NAD+ by fluorometric method relative to control
Summary of the method: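 In the primary library screen, 384-well plates held SIRT2 with the Dabcyl-BH/H4K16 one-step FRET probe. Each compound was tested at 10 μM with 0.5% DMSO, and inhibition was taken from the fluorescence signal.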

[5] = target: T3, NAD-dependent protein deacetylase sirtuin-3, mitochondrial (Homo sapiens) (UniProt Q9NTG7); experiment: as §2, with “to SIRT3” for “to SIRT2”, “at 50” for “at 10”, “method” for “method relative to control”
T3 sequence (whole entry): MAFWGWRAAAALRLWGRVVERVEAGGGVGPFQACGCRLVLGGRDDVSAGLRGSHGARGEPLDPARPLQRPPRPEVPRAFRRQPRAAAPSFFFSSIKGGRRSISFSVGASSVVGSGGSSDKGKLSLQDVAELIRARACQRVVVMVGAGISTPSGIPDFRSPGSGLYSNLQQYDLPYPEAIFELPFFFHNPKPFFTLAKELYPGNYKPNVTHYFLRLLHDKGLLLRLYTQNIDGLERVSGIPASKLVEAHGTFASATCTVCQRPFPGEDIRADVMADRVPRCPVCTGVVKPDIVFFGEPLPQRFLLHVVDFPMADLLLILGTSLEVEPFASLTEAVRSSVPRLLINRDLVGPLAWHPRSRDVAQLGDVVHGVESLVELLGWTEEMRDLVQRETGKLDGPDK

[6] = target: T1, NAD-dependent protein deacetylase sirtuin-2; experiment: as §2, with “origin)” for “origin) at 10 uM”, “method” for “method relative to control”
Summary of the method: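 The second screen used the same SIRT2 one-step FRET probe conditions, validated at 2.92 nM SIRT2. Compounds were tested over a range of concentrations to check dose-dependency, and the IC50 was derived from the dose–response curve.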

[7] = target: NAD-dependent protein deacylase sirtuin-6 (Homo sapiens) (UniProt Q8N6T7); experiment: Inhibition of 5-[[(1r,4r)-4-[[(1S)-4-amino-1-[[(1S,2R)-1-[[(1S)-2-[[(1S)-1-[[(1S)-1-[[(1S)-2-[[(1S,2R)-1-[[2-(carboxymethylamino)-2-oxoethyl]carbamoyl]-2-hydroxypropyl]amino]-1-(hydroxymethyl)-2-oxoethyl]carbamoyl]-5-[3-[N-methyl-4-[(4-nitrophenyl)azo]anilino]propanoylamino]pentyl]carbamoyl]-4-guanidinobutyl]amino]-1-methyl-2-oxoethyl]carbamoyl]-2-hydroxypropyl]carbamoyl]-4-oxobutyl]carbamoyl]cyclohexyl]carbamothioylamino]-2-(3-hydroxy-6-oxoxanthen-9-yl)benzoic acid binding to SIRT6 (unknown origin) at 50 uM measured after 2 hrs in presence of NAD+ by fluorometric method
[8] = target: T4, NAD-dependent protein deacetylase sirtuin-1 (Homo sapiens) (UniProt Q96EB6); experiment: Inhibition of 5-(3-((1r,4r)-4-((5S,8S,11S,14S,17S,20S,29S)-11-((1H-imidazol-4-yl)methyl)-1,33-diamino-5-carbamoyl-17-(4-(4-(4-((4-(dimethylamino)phenyl)diazenyl)phenyl)butanamido)butyl)-8,14-bis(3-guanidinopropyl)-20-methyl-7,10,13,16,19,22,25,28-octaoxo-6,9,12,15,18,21,24,27-octaazatritriacontan-29-ylcarbamoyl)cyclohexyl)thioureido)-2-(6-hydroxy-3-oxo-3H-xanthen-9-yl)benzoic acid binding to SIRT1 (unknown origin) at 50 uM measured after 2 hrs in presence of NAD+ by fluorometric method
T4 sequence (whole entry): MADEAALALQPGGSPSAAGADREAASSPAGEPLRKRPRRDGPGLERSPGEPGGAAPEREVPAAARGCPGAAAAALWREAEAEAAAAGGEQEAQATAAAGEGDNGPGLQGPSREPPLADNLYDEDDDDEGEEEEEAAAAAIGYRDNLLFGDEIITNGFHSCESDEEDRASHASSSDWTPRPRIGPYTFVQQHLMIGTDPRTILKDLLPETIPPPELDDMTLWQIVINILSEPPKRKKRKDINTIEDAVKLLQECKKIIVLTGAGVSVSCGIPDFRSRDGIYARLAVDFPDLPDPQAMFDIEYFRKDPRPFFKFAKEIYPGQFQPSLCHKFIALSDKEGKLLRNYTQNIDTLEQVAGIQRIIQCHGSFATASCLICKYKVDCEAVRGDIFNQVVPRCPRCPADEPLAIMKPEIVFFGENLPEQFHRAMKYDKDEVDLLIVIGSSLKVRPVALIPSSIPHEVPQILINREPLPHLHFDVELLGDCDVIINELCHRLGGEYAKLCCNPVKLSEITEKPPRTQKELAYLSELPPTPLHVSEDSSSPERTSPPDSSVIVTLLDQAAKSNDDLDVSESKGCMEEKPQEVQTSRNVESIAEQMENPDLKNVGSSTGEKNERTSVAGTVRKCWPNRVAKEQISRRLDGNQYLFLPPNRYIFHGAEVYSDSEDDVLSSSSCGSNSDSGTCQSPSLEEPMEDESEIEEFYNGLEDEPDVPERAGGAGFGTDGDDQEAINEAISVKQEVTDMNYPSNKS

Sequence of NAD-dependent protein deacylase sirtuin-6 (Homo sapiens) (Q8N6T7 whole entry): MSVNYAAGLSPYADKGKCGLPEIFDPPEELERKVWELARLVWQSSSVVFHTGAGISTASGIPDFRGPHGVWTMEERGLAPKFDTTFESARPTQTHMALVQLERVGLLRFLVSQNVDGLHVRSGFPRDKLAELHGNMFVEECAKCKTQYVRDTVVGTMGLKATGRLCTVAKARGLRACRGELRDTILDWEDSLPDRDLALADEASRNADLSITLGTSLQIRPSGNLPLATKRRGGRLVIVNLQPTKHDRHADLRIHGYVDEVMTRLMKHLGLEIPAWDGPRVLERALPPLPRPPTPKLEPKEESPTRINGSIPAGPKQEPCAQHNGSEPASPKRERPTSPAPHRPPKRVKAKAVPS

- pIC50 [1]: 5.29
- inhibition [2]: Dose-dependent effect
- pIC50 [3]: 4.35
- inhibition [4]: > 35%
- inhibition [5]: inactive
- pIC50 [6]: 4.32
- inhibition [7]: inactive
- inhibition [8]: inactive
SMILES: CCOC(=O)C[C@@H]1C[C@@H](C(C)C)[C@H](CNC(=O)c2cncnc2)C=C1C
